Each block holds one molecule with its values, some of them ahead of it. Active and inactive are the calls of the source. The rule behind the calls is not given here.
Legend:
[1] = molecular target: T1, C-C chemokine receptor type 5 (Homo sapiens, UniProt P51681); assay: Displacement of [125I]MIP-1beta from CCR5 in IL-10-stimulated human monocytes; format: cell-based
[2] = test system: Human immunodeficiency virus 1; assay: Antiviral activity against HIV-1 BaL infected in PHA-stimulated human PBMC cells assessed as viral p24 core protein level after 7 days by ELISA; format: functional, organism-based; details: Human immunodeficiency virus 1, BaL, 168 h
How it was run: (§1)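 Human PBMC activated with PHA, then infected with HIV-1 (ADA or BaL strain). Infectivity was read as viral p24 core protein in the culture supernatants.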

[3] = Tmax in rat at 20 mg/kg, po; format: ADME, organism-based; set-up: dose 20 mg/kg, route oral; details: in vivo
[4] = Tmax in dog at 20 mg/kg, po; format: ADME, organism-based, Canis lupus familiaris; set-up: dose 20 mg/kg, route oral; details: in vivo
[5] = test system: Human immunodeficiency virus 1; assay: Antiviral activity against HIV-1 R5 clade C infected in human PBMC cells; format: functional; details: Human immunodeficiency virus 1, R5 clade C
[6] = molecular target: T1, C-C chemokine receptor type 5; assay: Antagonist activity at CCR5 assessed as inhibition of ERK phosphorylation; format: functional
[7] = Cmax in dog at 20 mg/kg, po; format: ADME, organism-based, Canis lupus familiaris; set-up: dose 20 mg/kg, route oral; details: in vivo
[8] = molecular target: T1, C-C chemokine receptor type 5; assay: Activation of CCR5 in human PBMC cells; format: cell-based
[9] = molecular target: T1, C-C chemokine receptor type 5; assay: Antagonist activity at CCR5 assessed as inhibition of intracellular calcium mobilization; format: functional, cell-based
[10] = Systemic clearance in rat at 1 mg/kg, iv; format: ADME, organism-based; set-up: dose 1 mg/kg, route intravenous; details: in vivo
[11] = AUC in rat at 1 mg/kg, iv; format: ADME, organism-based; set-up: dose 1 mg/kg, route intravenous; details: plasma
[12] = Half life in human in repeated dosing regimen; format: ADME, organism-based; details: in vivo
[13] = test system: Human immunodeficiency virus 1; assay: Antiviral activity against HIV-1 R5 clade E infected in human PBMC cells; format: functional; details: Human immunodeficiency virus 1, R5 clade E
[14] = test system: Human immunodeficiency virus 1; assay: Antiviral activity against HIV-1 R5 clade B infected in human PBMC cells; format: functional; details: Human immunodeficiency virus 1, R5 clade B
[15] = AUC in dog at 1 mg/kg, iv; format: ADME, organism-based, Canis lupus familiaris; set-up: dose 1 mg/kg, route intravenous; details: plasma
[16] = test system: Human immunodeficiency virus 1; assay: Antiviral activity against HIV-1 ADA infected in PHA-stimulated human PBMC cells assessed as viral p24 core protein level after 7 days by ELISA; format: functional, organism-based; details: Human immunodeficiency virus 1, ADA, 168 h; how it was run: as §1
[17] = Systemic clearance in dog at 1 mg/kg, iv; format: ADME, organism-based, Canis lupus familiaris; set-up: dose 1 mg/kg, route intravenous; details: in vivo
[18] = Half life in rat at 20 mg/kg, po; format: ADME, organism-based; set-up: dose 20 mg/kg, route oral; details: in vivo
[19] = molecular target: T1, C-C chemokine receptor type 5; assay: Antagonist activity at CCR5 assessed as inhibition of receptor internalization; format: functional
[20] = Cmax in rat at 20 mg/kg, po; format: ADME, organism-based; set-up: dose 20 mg/kg, route oral; details: in vivo
[21] = Oral bioavailability in dog at 20 mg/kg; format: ADME, organism-based, Canis lupus familiaris; details: in vivo
[22] = test system: Human immunodeficiency virus 1; assay: Antiviral activity against HIV-1 R5 clade G infected in human PBMC cells; format: functional; details: Human immunodeficiency virus 1, R5 clade G
Rattus norvegicus = assay: Volume of distribution in rat at 1 mg/kg, iv; format: ADME, organism-based; set-up: dose 1 mg/kg, route intravenous; details: in vivo
Cytochrome P450 3A4 = Cytochrome P450 3A4 (Homo sapiens, UniProt P08684); assay: Inhibition of CYP3A4; format: ADME
[23] = test system: Human immunodeficiency virus 1; assay: Antiviral activity against HIV-1 R5 clade D infected in human PBMC cells; format: functional; details: Human immunodeficiency virus 1, R5 clade D
[24] = Half life in dog at 1 mg/kg, iv; format: ADME, organism-based, Canis lupus familiaris; set-up: dose 1 mg/kg, route intravenous; details: in vivo
[25] = Plasma concentration in rat at 20 mg/kg, po after 24 hrs; format: ADME, organism-based; set-up: dose 20 mg/kg, route oral
Canis familiaris = assay: Volume of distribution in dog at 1 mg/kg, iv; format: ADME, organism-based, Canis lupus familiaris; set-up: dose 1 mg/kg, route intravenous; details: in vivo
[26] = test system: Human immunodeficiency virus 1; assay: Antiviral activity against HIV-1 R5 clade J infected in human PBMC cells; format: functional; details: Human immunodeficiency virus 1, R5 clade J
Cytochrome P450 2C19 = Cytochrome P450 2C19 (Homo sapiens, UniProt P33261); assay: Inhibition of CYP2C19; format: ADME
[27] = Half life in rat at 1 mg/kg, iv; format: ADME, organism-based; set-up: dose 1 mg/kg, route intravenous; details: in vivo
[28] = test system: Human immunodeficiency virus 1; assay: Antiviral activity against HIV-1 X4 infected in PBMC cells; format: functional, organism-based
[29] = Induction of Cytochrome P450 up to 30 uM; format: ADME
[30] = Permeability across basolateral to apical side in human Caco2 cells; format: ADME, cell-based; details: Caco-2, read-out: permeability
[31] = Protein binding in human serum assessed as fraction unbound; format: ADME, cell-free
[32] = molecular target: Voltage-gated inwardly rectifying potassium channel KCNH2 (Homo sapiens, UniProt Q12809); assay: Inhibition of human hERG
How it was run: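 hERG potassium current was measured by patch clamp, and IC50 was derived from current inhibition.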

[33] = test system: Human immunodeficiency virus 1; assay: Antiviral activity against HIV-1 R5 clade A infected in human PBMC cells; format: functional; details: Human immunodeficiency virus 1, R5 clade A
[34] = AUC in rat at 20 mg/kg, po; format: ADME, organism-based; set-up: dose 20 mg/kg, route oral; details: plasma
Cytochrome P450 2D6 = Cytochrome P450 2D6 (Homo sapiens, UniProt P10635); assay: Inhibition of CYP2D6; format: ADME
Cytochrome P450 1A2 = molecular target: T2, Cytochrome P450 1A2 (Homo sapiens, UniProt P05177); assay: Inhibition of CYP1A2; format: ADME
T2 sequence (P05177 whole entry): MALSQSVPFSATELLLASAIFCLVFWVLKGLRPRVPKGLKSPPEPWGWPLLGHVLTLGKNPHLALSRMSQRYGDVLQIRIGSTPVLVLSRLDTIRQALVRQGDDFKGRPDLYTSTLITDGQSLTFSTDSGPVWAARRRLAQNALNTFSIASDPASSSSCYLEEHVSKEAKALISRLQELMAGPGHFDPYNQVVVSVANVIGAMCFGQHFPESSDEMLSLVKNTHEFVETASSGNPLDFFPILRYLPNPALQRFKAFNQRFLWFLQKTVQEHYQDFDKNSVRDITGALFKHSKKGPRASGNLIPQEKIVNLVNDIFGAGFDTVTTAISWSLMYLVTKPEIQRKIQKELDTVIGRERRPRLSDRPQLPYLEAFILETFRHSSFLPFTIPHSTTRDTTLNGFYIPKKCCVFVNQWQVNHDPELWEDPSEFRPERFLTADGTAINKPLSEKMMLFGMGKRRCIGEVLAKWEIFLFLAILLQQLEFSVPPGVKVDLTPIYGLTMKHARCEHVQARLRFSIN

Cytochrome P450 2C9 = Cytochrome P450 2C9 (Homo sapiens, UniProt P11712); assay: Inhibition of CYP2C9; format: ADME
[35] = test system: Human immunodeficiency virus 1; assay: Antiviral activity against HIV-1 R5 clade F infected in human PBMC cells; format: functional; details: Human immunodeficiency virus 1, R5 clade F
[36] = AUC in dog at 20 mg/kg, po; format: ADME, organism-based, Canis lupus familiaris; set-up: dose 20 mg/kg, route oral; details: plasma
[37] = Half life in dog at 20 mg/kg, po; format: ADME, organism-based, Canis lupus familiaris; set-up: dose 20 mg/kg, route oral; details: in vivo
[38] = Oral bioavailability in rat at 20 mg/kg; format: ADME, organism-based; details: in vivo

T1 sequence (P51681 whole entry): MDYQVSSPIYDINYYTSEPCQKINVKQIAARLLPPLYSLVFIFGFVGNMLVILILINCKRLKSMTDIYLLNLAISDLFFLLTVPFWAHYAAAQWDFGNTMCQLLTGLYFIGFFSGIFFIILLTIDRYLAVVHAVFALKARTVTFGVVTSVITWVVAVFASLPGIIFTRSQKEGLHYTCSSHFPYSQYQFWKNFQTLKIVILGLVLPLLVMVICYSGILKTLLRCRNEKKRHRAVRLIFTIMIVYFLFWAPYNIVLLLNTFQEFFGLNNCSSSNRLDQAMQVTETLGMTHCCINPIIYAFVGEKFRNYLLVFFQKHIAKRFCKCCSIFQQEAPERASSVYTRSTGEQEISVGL
Sequence of Cytochrome P450 2C9 (P11712 whole entry): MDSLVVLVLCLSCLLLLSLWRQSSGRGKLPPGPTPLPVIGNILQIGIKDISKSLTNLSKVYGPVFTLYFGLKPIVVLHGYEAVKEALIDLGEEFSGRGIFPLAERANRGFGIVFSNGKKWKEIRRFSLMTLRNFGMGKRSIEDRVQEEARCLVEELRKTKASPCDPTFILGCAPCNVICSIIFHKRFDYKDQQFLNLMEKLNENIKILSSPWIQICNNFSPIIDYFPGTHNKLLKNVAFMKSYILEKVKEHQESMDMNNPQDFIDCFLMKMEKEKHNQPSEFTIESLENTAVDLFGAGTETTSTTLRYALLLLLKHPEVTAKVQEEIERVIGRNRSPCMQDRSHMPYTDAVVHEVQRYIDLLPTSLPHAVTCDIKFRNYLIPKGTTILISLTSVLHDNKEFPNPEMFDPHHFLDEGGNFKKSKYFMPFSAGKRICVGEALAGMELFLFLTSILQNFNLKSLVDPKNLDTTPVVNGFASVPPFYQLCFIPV
Sequence of Cytochrome P450 2C19 (P33261 whole entry): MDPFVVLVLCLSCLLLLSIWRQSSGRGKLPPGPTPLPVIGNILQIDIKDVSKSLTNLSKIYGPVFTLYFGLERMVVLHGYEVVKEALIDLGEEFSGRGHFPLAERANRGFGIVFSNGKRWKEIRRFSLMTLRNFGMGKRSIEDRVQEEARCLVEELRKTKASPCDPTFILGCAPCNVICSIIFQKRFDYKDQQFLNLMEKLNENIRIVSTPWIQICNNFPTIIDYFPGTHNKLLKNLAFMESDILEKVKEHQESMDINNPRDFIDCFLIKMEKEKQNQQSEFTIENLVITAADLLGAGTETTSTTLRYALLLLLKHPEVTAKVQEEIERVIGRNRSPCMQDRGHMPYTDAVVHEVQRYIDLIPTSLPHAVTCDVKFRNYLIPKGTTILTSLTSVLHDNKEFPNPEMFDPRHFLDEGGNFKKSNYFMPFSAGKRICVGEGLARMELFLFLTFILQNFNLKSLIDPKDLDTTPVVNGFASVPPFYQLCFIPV
Sequence of Voltage-gated inwardly rectifying potassium channel KCNH2 (Q12809 whole entry): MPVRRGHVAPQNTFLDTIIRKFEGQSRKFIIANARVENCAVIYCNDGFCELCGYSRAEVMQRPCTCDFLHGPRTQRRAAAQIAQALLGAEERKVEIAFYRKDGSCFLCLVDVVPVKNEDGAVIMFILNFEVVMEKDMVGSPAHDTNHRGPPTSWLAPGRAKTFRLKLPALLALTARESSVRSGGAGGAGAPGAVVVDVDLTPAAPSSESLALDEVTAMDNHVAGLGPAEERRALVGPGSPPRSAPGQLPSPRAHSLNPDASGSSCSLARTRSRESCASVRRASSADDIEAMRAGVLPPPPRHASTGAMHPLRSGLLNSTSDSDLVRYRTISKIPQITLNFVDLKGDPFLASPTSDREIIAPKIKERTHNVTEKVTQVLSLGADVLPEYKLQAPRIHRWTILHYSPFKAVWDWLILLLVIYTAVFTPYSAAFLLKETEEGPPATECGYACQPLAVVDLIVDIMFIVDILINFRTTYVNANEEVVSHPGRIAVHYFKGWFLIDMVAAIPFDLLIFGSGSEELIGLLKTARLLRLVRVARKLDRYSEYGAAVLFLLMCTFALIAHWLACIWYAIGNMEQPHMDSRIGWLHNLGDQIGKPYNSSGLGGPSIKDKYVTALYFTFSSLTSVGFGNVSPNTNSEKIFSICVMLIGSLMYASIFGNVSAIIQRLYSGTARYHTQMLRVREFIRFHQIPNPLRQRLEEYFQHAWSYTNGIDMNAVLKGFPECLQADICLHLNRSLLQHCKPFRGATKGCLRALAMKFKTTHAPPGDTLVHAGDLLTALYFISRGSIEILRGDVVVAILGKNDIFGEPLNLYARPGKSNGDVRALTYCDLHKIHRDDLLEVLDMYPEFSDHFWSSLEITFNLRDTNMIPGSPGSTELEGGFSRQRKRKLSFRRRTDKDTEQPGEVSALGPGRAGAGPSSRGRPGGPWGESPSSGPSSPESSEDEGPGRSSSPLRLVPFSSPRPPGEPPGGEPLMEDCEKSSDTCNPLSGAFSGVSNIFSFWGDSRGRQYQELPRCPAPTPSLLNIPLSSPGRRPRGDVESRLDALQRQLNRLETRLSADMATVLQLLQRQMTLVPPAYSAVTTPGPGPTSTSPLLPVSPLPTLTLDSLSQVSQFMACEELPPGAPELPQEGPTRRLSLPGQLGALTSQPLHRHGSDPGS
Sequence of Cytochrome P450 2D6 (P10635 whole entry): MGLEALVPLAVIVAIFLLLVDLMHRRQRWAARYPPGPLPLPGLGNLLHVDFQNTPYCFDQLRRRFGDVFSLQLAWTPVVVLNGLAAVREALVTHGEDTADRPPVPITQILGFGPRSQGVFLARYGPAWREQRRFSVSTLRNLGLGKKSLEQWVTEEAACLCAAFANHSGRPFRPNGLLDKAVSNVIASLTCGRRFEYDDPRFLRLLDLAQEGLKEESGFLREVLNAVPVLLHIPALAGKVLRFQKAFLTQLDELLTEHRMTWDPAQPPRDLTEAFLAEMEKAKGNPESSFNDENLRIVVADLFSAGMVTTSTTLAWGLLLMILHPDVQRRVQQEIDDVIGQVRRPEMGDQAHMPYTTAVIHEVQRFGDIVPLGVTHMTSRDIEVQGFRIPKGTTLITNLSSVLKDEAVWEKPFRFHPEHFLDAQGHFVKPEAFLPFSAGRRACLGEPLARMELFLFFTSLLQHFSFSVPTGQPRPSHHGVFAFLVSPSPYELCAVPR
Sequence of Cytochrome P450 3A4 (P08684 whole entry): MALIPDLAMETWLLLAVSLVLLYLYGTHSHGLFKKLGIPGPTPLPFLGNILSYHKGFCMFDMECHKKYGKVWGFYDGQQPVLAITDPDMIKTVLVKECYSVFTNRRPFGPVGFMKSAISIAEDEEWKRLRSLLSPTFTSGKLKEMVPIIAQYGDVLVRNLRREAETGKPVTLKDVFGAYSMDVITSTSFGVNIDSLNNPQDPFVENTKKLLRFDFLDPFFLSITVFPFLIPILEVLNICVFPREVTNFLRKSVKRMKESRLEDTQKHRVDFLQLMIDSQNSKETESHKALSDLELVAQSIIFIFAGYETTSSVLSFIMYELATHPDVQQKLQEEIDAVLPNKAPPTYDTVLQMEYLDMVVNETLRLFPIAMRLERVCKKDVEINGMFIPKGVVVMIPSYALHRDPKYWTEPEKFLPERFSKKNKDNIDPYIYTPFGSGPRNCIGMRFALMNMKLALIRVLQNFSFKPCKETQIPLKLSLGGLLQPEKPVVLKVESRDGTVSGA

IC50 [1]: > 1000 nM
SMILES: CO[C@H]1Cc2cc(C(F)(F)F)ccc2[C@@H]1N1CCN(C2(C)CCN(C(=O)c3c(C)ncnc3C)CC2)C[C@@H]1C

IC50 [1]: > 1000 nM
SMILES: Cc1ncnc(C)c1C(=O)N1CCC(C)(N2CCN([C@H]3c4ccc(C(F)(F)F)cc4C[C@@H]3O)[C@@H](C)C2)CC1

IC50 [1]: 211 nM
SMILES: Cc1ncnc(C)c1C(=O)N1CCC(C)(N2CCN([C@@H]3c4ccc(C(F)(F)F)cc4C[C@H]3O)[C@@H](C)C2)CC1

IC50 [2]: 11 nM
IC50 [16]: 12 nM
IC50 [1]: 4.6 nM
SMILES: CO[C@@H]1Cc2cc(C(F)(F)F)ccc2[C@H]1N1CCN(C2(C)CCN(C(=O)c3c(C)ncnc3C)CC2)C[C@@H]1C

The remaining lines, values behind:

SMILES: Cc1ncnc(C)c1C(=O)N1CCC(C)(N2CCN(C3CCc4cc(Br)ccc43)[C@@H](C)C2)CC1 (single isomer, unassigned; diastereomer 1)
IC50 [2]: 334 nM
IC50 [1]: 3.9 nM

SMILES: CCO[C@@H]1Cc2cc(C(F)(F)F)ccc2[C@H]1N1CCN(C2(C)CCN(C(=O)c3c(C)ncnc3C)CC2)C[C@@H]1C [INCB-9471]
Tmax [3]: 3 h
IC50 [2]: 0.16 nM
Tmax [4]: 30 min
IC90 [5]: 9 nM
IC50 [6]: 3 nM
Cmax [7]: 14 µM
Kd [8]: 3.1 nM
IC50 [9]: 16 nM
clearance [10]: 10.3 mL/min/kg
AUC [11]: 2.9 µM·h
half-life [12]: 3480 min
IC90 [13]: 9 nM
IC90 [14]: 9 nM
AUC [15]: 7.85 µM·h
IC50 [16]: 0.36 nM
clearance [17]: 3.33 mL/min/kg
half-life [18]: 720 min
IC50 [19]: 1.5 nM
Cmax [20]: 4.07 µM
bioavailability [21]: 95%
IC90 [22]: 9 nM
Vd (Rattus norvegicus): 4.1 L/kg
IC50 [1]: 6.5 nM
IC50 (Cytochrome P450 3A4): > 25 µM
IC90 [23]: 9 nM
half-life [24]: 660 min
concentration at 24 h [25]: 1090 nM
Vd (Canis familiaris): 3.8 L/kg
IC90 [26]: 9 nM
IC50 (Cytochrome P450 2C19): > 25 µM
half-life [27]: 360 min
Activity [28]: inactive
Activity [29]: Not Active
Papp B→A [30]: 16.5 ×10⁻⁶ cm/s
fraction unbound [31]: 0.16
IC50 [32]: 4.5 µM
IC90 [33]: 9 nM
AUC [34]: 55.2 µM·h
IC50 (Cytochrome P450 2D6): > 25 µM
IC50 (Cytochrome P450 1A2): > 25 µM
IC50 (Cytochrome P450 2C9): > 25 µM
IC90 [35]: 9 nM
AUC [36]: 150 µM·h
half-life [37]: 1020 min
bioavailability [38]: 100%

SMILES: CCO[C@H]1Cc2cc(C(F)(F)F)ccc2[C@@H]1N1CCN(C2(C)CCN(C(=O)c3c(C)ncnc3C)CC2)C[C@@H]1C
IC50 [1]: > 1000 nM

SMILES: Cc1ncnc(C)c1C(=O)N1CCC(C)(N2CCN(C3CCc4cc(Br)ccc43)[C@@H](C)C2)CC1 (mixture of isomers)
IC50 [1]: 190 nM

SMILES: Cc1ncnc(C)c1C(=O)N1CCC(C)(N2CCN(C3CCc4cc(C(F)(F)F)ccc43)[C@@H](C)C2)CC1 (single isomer, unassigned)
IC50 [2]: 19 nM
IC50 [1]: 5 nM

SMILES: COC[C@@H](c1ccc(C(F)(F)F)cc1)N1CCN(C2(C)CCN(C(=O)c3c(C)ncnc3C)CC2)C[C@@H]1C [VICRIVIROC]
IC50 [2]: 0.23 nM
half-life [12]: 1680 min
IC50 [16]: 0.56 nM

Source: ChEMBL document CHEMBL1687698, “Discovery of INCB9471, a Potent, Selective, and Orally Bioavailable CCR5 Antagonist with Potent Anti-HIV-1 Activity” (ACS Med Chem Lett, 2010)
